Screens (PubChem BioAssay)
KCNK3 block: human KCNK3 channel inhibition, primary screen; O14649; CHO-KCNK3 thallium flux, FluxOR fluorescence; stronger effect = lower value; B-score at 10 µM; 0.84% of 340,000 active;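 active = B-score under library mean minus 4 SD, starting fluorescence ratio at most library mean plus 5 SD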;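 also: more negative B-score means stronger inhibition of thallium flux through KCNK3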
hERG protect: compounds protecting human hERG from proarrhythmic drug block | CHO-hERG, FluxOR thallium flux, dofetilide IC70 present | activation (rescue from dofetilide block), less the hit threshold, % at 10 µM | 0.51% of 310,000 active | AID 1511;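 active = activation above the mean of controls blocked by dofetilide plus 5 SD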;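 also: thallium influx through hERG after potassium depolarization seen as dye fluorescence rise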
KCNQ1 inh: inhibitors of human KCNQ1 potassium channel. P51787. CHO-K1 KCNQ1, FluxOR thallium flux fluorescence; stronger effect = higher value. B-score at 10 µM. 1.3% of 310,000 active;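 active = compounds whose thallium flux B-score, printed positive for inhibition, exceeds three library SD while starting fluorescence stays within three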;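 also: channel opened by potassium depolarization with thallium stimulus after 20 min compound exposure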
Target sequence (P51787 whole entry, looked up): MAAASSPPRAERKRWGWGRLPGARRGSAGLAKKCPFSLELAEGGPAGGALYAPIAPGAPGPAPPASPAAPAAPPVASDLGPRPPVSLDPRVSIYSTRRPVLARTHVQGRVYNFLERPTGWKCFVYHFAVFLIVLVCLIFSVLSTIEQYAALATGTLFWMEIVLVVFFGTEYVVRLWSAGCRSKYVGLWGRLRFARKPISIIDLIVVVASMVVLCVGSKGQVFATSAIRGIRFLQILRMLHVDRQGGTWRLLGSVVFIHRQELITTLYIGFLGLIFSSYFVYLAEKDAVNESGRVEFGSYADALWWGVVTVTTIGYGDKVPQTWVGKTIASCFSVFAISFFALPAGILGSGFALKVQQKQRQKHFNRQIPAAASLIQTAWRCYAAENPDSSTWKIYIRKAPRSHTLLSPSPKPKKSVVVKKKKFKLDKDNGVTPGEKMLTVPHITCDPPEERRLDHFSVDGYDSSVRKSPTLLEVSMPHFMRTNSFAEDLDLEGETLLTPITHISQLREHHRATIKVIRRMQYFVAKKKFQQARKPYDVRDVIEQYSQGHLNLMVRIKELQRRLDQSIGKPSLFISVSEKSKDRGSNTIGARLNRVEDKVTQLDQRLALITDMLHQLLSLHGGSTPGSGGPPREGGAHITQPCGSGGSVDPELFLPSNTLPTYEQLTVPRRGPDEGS
KCNQ1 pot: potentiates or activates the human KCNQ1 potassium channel; B-score at 10 µM; 0.35% of 310,000 active; AID 2648; CHO-K1 KCNQ1, thallium flux FluxOR fluorescence; stronger effect = higher value;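 active = fluorescence ratio B-score, a plate-corrected score, at least three library SD, with initial intensity B-score within 5 SD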
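assay system = KCNQ1-transfected CHO-K1 cells | medium = assay buffer with matched DMSO | probe or stimulus = depolarizing K+/Tl+ stimulus, K2SO4 and Tl2SO4 each 12.5 mM in 5x stock | dosing = single dose | incubation = dye 90 min, compound 20 min, room temperature | detection = kinetic FluxOR fluorescence, 10 s baseline plus 110 s post-stimulus | evaluation = ratio B score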
KCNK9 block: human KCNK9 channel inhibition. B-score at 10 µM. 1.2% of 310,000 active. Q9NPC2. HEK293 KCNK9, FluxOR thallium flux fluorescence; stronger effect = lower value;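 active = ratio B-score over 3 SD below the library mean, with starting fluorescence within 5 SD of its mean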;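 also: negative B-score means less thallium flux so channel inhibition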
Kir21 inh: blocks the mouse Kir2.1 inward-rectifier potassium channel | P35561 | HEK293-Kir2.1, FluxOR thallium flux fluorescence; stronger effect = lower value | B-score at 10 µM | 0.85% of 310,000 active;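 active = fluorescence ratio B-score at or below minus 3 SD of library scores, with starting-brightness B-score within 2 SD, cut at about -4.2 in these data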;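 also: channel flux triggered by added potassium and thallium sulfate stimulus; B-score of peak minus minimum fluorescence over baseline after thallium stimulus; more negative B-score means stronger Kir2.1 block with less thallium influx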
KCNQ1 block val: reconfirmed blocker of the human KCNQ1 potassium channel; AID 588353; 93% of 1,600 active; inhibition, % at 10 µM; KCNQ1 cell line, FluxOR thallium flux fluorescence; shares compounds with KCNQ1 inh;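 active = primary screen active, with duplicate mean exceeding buffer control mean plus 3 SD of buffer wells, cut at about 28% in these data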;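 also: 0% = buffer control ratio and 100% = XE991 inhibitor control ratio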
CHO KCNQ1 ctr: activity in parental CHO cells lacking KCNQ1; parental CHO-K1, FluxOR thallium flux fluorescence ratio; stronger effect = lower value; zero means no signal rise above baseline; shares compounds with KCNQ1 inh; AID 588366; fluorescence ratio (Tl flux) at 10 µM; 21% of 1,600 active;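 active = mean of duplicate thallium-flux fluorescence ratios in parental host cells more than 5 SD below the buffer control mean, cut at about 0.38 in these data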;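 also: ratio is peak minus minimum fluorescence divided by baseline fluorescence; actives read low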
KCNQ1 APC inh: confirmation of human KCNQ1 potassium channel inhibitors by electrophysiology; shares compounds with KCNQ1 inh; KCNQ1-CHO cells, automated patch clamp current; calls only at 10 µM; 20% of 490 active;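 active = KCNQ1 current drop exceeding 3 SD of negative control wells, seen in both duplicate runs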;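 also: steady state current during a 2 s step from -80 to +40 mV; negative values mean current inhibition and positive values mean potentiation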
KCNQ2 inh: rat KCNQ2 inhibition in KCNQ1 inhibitor specificity screen | inhibition, % at 10 µM | 71% of 1,600 active | AID 651746 | shares compounds with KCNQ1 inh | KCNQ2 cells, FluxOR thallium flux fluorescence;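 active = mean percent inhibition of the KCNQ2 thallium signal more than 5 SD above the buffer-only control wells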;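 also: KCNQ2 expressed in CHO cells; 0% = buffer control wells and 100% = XE-991 inhibitor control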
KCNQ1-KCNE1 inh: KCNQ1 inhibitor that also blocks human KCNQ1/KCNE1 channel; shares compounds with KCNQ1 inh; KCNQ1/KCNE1 cells, FluxOR thallium flux fluorescence; inhibition, % at 10 µM; 77% of 1,600 active;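 active = mean percent inhibition of duplicate wells above the buffer-only control mean plus 3 SD of those controls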;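 also: 0% = buffer only wells and 100% = XE-991 inhibitor control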
Active calls of the source: *; i = inactive; · = not tested or not shown; + = active, no number. Shown are actives, neighbours in structure and some others; about 3.8% of the full set was active somewhere.

SMILES	KCNK3 block	hERG protect	KCNQ1 inh	KCNQ1 pot	KCNK9 block	Kir21 inh	KCNQ1 block val	CHO KCNQ1 ctr	KCNQ2 inh	KCNQ1-KCNE1 inh	others
Cc1cccc(NC(=S)NC(=O)c2ccco2)n1	i	-5.7	i	i	i	0.4	·	·	·	·
CC(=O)c1ccc(NC(=O)C(C)OC(=O)c2cccc(-n3cnnn3)c2)cc1 (stereo not given)	i	-7.1	i	i	i	0.43	·	·	·	·
O=C1/C(=C\c2cc([N+](=O)[O-])ccc2O)SC(=S)N1Cc1ccc(Cl)cc1	i	-31.1	17*	i	i	-12.4	165.0*	0.22*	i	i
Clc1ccc(CN=C(Nc2ccccc2)NC2CCCCC2)cc1	i	-7.5	8*	i	i	-5.23*	47.5*	0.465	i	38.0%*
Cc1ccccc1CSCCNC(=S)Nc1ccccc1	i	-13.8	8*	i	i	-0.14	62.5*	0.519	82.0%*	72.0%*
Cn1c(=O)c2[nH]c(-c3ccccc3Cl)c(O)c2n(C)c1=O	i	-4.7	6*	i	i	0.05	82.0*	0.409	i	97.5%*
Cc1cc(Br)c(NC(=O)COC(=O)C2CCCCC2)c(Br)c1	i	·	·	·	·	·	·	·	·	·
O=C(NC1CCCCC1)C(c1ccco1)N(C(=O)C(F)(F)F)C1CC1 (stereo not given)	i	-9.3	6*	i	i	0	73.5*	0.466	i	100.5%*
Cc1cc(C)n2nc(C(=O)Nc3ccc4c(c3)CCC4)nc2n1	i	-10.1	i	i	i	-0.02	·	·	·	·
S=C(NCCSCc1ccc(Cl)cc1)Nc1ccccc1	i	-16.3	i	i	i	-3.27	·	·	·	·
OCCNc1nc(-c2ccccc2)c2cc(Cl)ccc2n1	i	-5.2	i	i	i	1.39	·	·	·	·
COc1ccccc1CC(Cc1nc2ccccc2[nH]1)c1nc2ccccc2[nH]1 (stereo not given)	i	-17.7	8*	i	i	0.81	47.0*	0.418	68.7%*	46.5%*
COc1ccc(S(=O)(=O)N(C)c2ccc(C(=O)Nc3c(C)n(C)n(-c4ccccc4)c3=O)cc2)cc1	i	-11.3	i	i	i	0.92	·	·	·	·
Nc1ccccc1-c1ccc([N+](=O)[O-])cc1	i	·	·	·	·	·	·	·	·	·
Cn1c(=O)c2[nH]c(-c3ccccc3)c(O)c2n(C)c1=O	i	-11.5	7*	i	i	-2.29	45.0*	0.394	i	91.0%*
COc1ccccc1CCC(=O)OCC(=O)Nc1c(C)nn(-c2ccccc2)c1C	i	-4.6	i	i	i	-0.04	·	·	·	·
CCOc1nc(Nc2ccc(OC)c(Cl)c2)nc(N2CCN(c3ccc(OC)cc3)CC2)n1	i	-11.0	7*	i	i	-1	113.5*	0.483	79.0%*	143.5%*	KCNQ1 APC inh=i
COc1ccc(S(=O)(=O)N2CCN=C2SCc2cccnc2)cc1	i	-6.7	i	i	i	-0.9	·	·	·	·
O=C(Cc1nc2ccccc2[nH]1)c1ccc(Br)cc1	i	-12.6	6*	i	i	2.67	51.5*	0.463	72.3%*	51.0%*
O=C(Nc1nc(-c2ccccc2)cs1)c1ccccc1NS(=O)(=O)c1ccc(F)cc1	i	-28.9	10*	i	i	-0.8	105.0*	0.331*	i	151.0%*
COc1ccc(N2CCN(Cc3cc4c(cc3O)CCC4)CC2)cc1	i	-15.7	i	i	i	2.6	·	·	·	·
COC(=O)c1ccc(C(=O)OC)c(NC(=O)c2cccnc2)c1	i	-5.3	i	i	i	-0.2	·	·	·	·
O=C(Nc1ccccc1N1CCCCC1)C1CCN(S(=O)(=O)c2ccccc2C(F)(F)F)CC1	i	-13.1	11*	i	i	0.25	64.5*	0.423	100.7%*	81.5%*
CC(=O)c1cccc(NC(=S)NCCc2ccc(Cl)cc2)c1	i	-3.5	8*	i	i	-1.87	43.0*	0.562	i	i
NC(=O)c1ccccc1NC(=O)c1ccccc1Cl	i	-2.6	i	i	i	1.18	·	·	·	·
SMILES	KCNK3 block	hERG protect	KCNQ1 inh	KCNQ1 pot	KCNK9 block	Kir21 inh	KCNQ1 block val	CHO KCNQ1 ctr	KCNQ2 inh	KCNQ1-KCNE1 inh	others
CCN(CC(=O)Nc1c(F)cccc1F)C(=O)c1cccc(S(=O)(=O)N2CCCc3ccccc32)c1	i	·	·	·	·	·	·	·	·	·
CC[n+]1c(/C=C2\Sc3ccccc3N2C)ccc2cccc(C)c21	i	-66.6	22*	i	i	-8.6	+	0.05*	i	i
CC(C)(C)OC(=O)N1CCCC(C(=O)CC#N)C1 (stereo not given)	i	-10.6	9*	i	i	-0.36	96.0*	0.492	109.0%*	187.5%*	KCNQ1 APC inh=i
O=C(CN(c1ccccc1)S(=O)(=O)c1ccccc1[N+](=O)[O-])NN=C1CCCCCCC1	i	-7.3	i	i	i	-0.09	·	·	·	·
CCCN1CCC(=O)N(CCOc2ccccc2)CC1	i	-10.4	i	i	i	-1.93	·	·	·	·
O=C(Nc1ccc(NC(=O)c2cccs2)cc1)c1cccs1	i	-4.7	i	i	i	1.08	·	·	·	·
COCCn1c(SCC(=O)NC(C)c2ccc(F)cc2)nc2ccccc21 (stereo not given)	i	-8.0	i	i	i	-2.03	·	·	·	·
Cc1cccc(C(=O)OC(C)C(=O)Nc2ccc(S(=O)(=O)N3CCCC3)cc2)c1O (stereo not given)	i	-17.6	10*	i	i	0.92	136.0*	0.379*	117.0%*	177.5%*
CCOc1ccc(S(=O)(=O)NCCC(=O)OCC(=O)c2ccc[nH]2)cc1	i	-14.8	i	i	i	1.99	·	·	·	·
O=S(=O)(c1ccc(Cl)cc1)N1CCN=C1SCc1cccnc1	i	-9.9	i	i	i	2.64	·	·	·	·
Cc1ccc(Nc2nc3nonc3[nH]c2=O)cc1Cl	i	-12.5	9*	i	i	-0.01	29.0*	0.492	i	i
